Bioassay records from PubChem BioAssay.
ARNT-TACC3 inh – disrupts binding between human ARNT and TACC3; Q9Y6A5; AlphaScreen His-ARNT PAS-B/GST-TACC3 binding, luminescence; TACC3 fragment carries E629A point mutation; inhibition, % at 9.99 µM; 0.66% of 390,000 active;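 active = mean inhibition of replicates at least 50% and at least half of replicates each reaching 50%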;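 note: 0% = complete ARNT plus TACC3 wells and 100% = ARNT alone without TACC3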
ERAP1 HTS inh – blocks human ERAP1 aminopeptidase activity; AID 652197; Q9NZ08; 0.15% of 340,000 active; recombinant ERAP1, Leu-AMC fluorescence, 60 min; inhibition, % at 10.7 µM;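 active = mean replicate inhibition of at least 30%, or all replicates individually reaching that 30% level; inactive = mean below 30% and not every replicate reaching it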;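 note: 0% = neutral control wells and 100% = L-leucinethiol positive control wells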
Casp6 inh – inhibitors of human caspase-6; inhibition, % at 12.5 µM; purified caspase-6, Z-VEID-R110 cleavage fluorescence; 0.53% of 350,000 active; P55212; AID 686996;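 active = mean inhibition across replicates at least about 35%, with every replicate also reaching that limit, limit read from the data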;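 note: 0% = median of neutral control wells and 100% = no fluorescence left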
Target sequence (P55212 24-179 limits assumed): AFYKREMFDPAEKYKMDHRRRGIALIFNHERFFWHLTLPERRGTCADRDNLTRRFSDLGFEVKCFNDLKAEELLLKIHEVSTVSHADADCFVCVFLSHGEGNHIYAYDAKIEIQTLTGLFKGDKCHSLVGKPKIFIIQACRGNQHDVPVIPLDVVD
Target sequence (P55212 194-293 limits assumed): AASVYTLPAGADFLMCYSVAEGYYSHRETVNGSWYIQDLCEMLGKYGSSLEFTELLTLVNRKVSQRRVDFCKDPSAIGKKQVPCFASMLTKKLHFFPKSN
S100A4 MyoIIA – inhibitors of human S100A4 binding to myosin IIA peptide. P26447. S100A4/TAMRA-MyoIIA peptide fluorescence polarization. inhibition, % at 10.7 µM. 0.14% of 360,000 active. AID 652163;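 active = mean inhibition of at least 70% across replicates, with every replicate also reaching that level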
Target sequence (P26447 whole entry, looked up): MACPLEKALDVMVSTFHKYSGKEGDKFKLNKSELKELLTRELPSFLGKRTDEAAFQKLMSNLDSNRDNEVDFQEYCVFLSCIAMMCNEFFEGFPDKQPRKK
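Assay system: human S100A4 monomer with TAMRA-labelled myosin IIA peptide / Buffer or medium: Calcium-containing HEPES buffer, pH 7.2 / Reagent: TAMRA-labelled myosin IIA heavy-chain peptide probe, 5 nM / Compound: one dose per compound / Timing: polarization read 5 min after assay mix addition, stable 5–60 min / Benchmarks: neutral control DMSO, positive control TFP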
rRNA inh HTS – inhibitors of bacterial rRNA selective over humanized ribosomes; E. coli WT GFP vs humanized-ribosome RFP mutants, fluorescence, 24 h; hits give low values; DMSO median 0, no signal -100; GFP signal change (wild-type ribosome), % (no concentration beside the values); 1.6% of 350,000 active;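 active = significant combined selectivity score with lowered wild-type GFP, culture density cut under 30%, mutant RFP and density less affected; inactive = any of these conditions unmet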
PGC1a acetyl inh – modulators of PGC1a acetylation; U2OS PGC1a acetylation, AlphaScreen anti-acetyl-lysine; with virally co-expressed GCN5 acetyltransferase; AID 651687; 0.17% of 350,000 active; inhibition, % at 15.6 µM;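 active = every replicate shows inhibition of at least 40%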;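 note: 0% = neutral control wells and 100% = positive control wells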
* marks the source's active call; other numbers are inactive results; i = inactive; . = not tested or not shown. In the library only some 2.4% were active in any assay of this set; here they are far more common.

SMILES	ARNT-TACC3 inh	ERAP1 HTS inh	Casp6 inh	S100A4 MyoIIA	rRNA inh HTS	PGC1a acetyl inh
CCOc1ccc(CN2C(=O)c3ccccc3C2=O)cc1C(=O)NC1CC(C)(C)NC(C)(C)C1	1	49*	3	-5	13	-1
COc1ccc(N(C)S(=O)(=O)c2cccc(C(=O)NCC(c3cccs3)N(C)C)c2)cc1 (stereo not drawn)	8	2	40*	-1	0	.
COCC(=O)N(C)C[C@H]1Oc2ncc(C3=CCCC3)cc2C(=O)N([C@@H](C)CO)C[C@H]1C	8	.	.	14	4	-1
O=C(Nc1ccc(Cl)cc1)Nc1nc(-c2ccccc2)cs1	-8	-1	-4	3	-38*	3
COc1cccc(S(=O)(=O)N[C@@H]2CC[C@H](CCn3cc(-c4ccccn4)nn3)O[C@H]2CO)c1	.	1	-1	6	-2	-3
C[C@H](O)[C@@H]1C(=O)N2CCc3c([nH]c4ccccc34)[C@@H]2C[C@@H]1N(C)C(=O)Nc1cccc2ccccc12	.	-24	82*	-6	7	-7
CC1Cc2ccccc2N1C(=O)COC(=O)c1cc(Br)ccc1O (stereo not drawn)	-3	-1	3	2	10	.
O=C(Nc1ccc(F)cc1)Nc1nnc(-c2ccccc2)o1	2	-1	3	3	10	2
Cc1ccc(-n2c(C(C)C)nc3oc4ccccc4c(=O)c3c2=O)cc1	2	2	1	-2	-32*	.
COc1ccc(NC(=O)Nc2ccc3c(c2)C(=O)N([C@H](C)CO)C[C@@H](C)[C@@H](CN(C)CC2CCCCC2)OCCCC[C@@H](C)O3)cc1	15	0	-2	22	2	-3
COc1cc(C)ccc1OCc1cc(C(=O)N2CCC(c3ccc(F)cc3)C2)no1 (stereo not drawn)	-5	-2	1	-4	-14*	5
COc1ccc2c3c(n(C)c2c1)[C@H](CO)N(C(=O)c1ccccn1)CC31CCN(C)CC1	.	.	.	.	4	.
Cc1noc(C)c1NC(=O)N(C)C[C@@H]1Oc2c(NC(=O)c3ccncc3)cccc2C(=O)N([C@@H](C)CO)C[C@@H]1C	4	1	2	-22	4	-1
CC(C)CC#Cc1ccc2c(c1)O[C@@H](CN(C)C(=O)Nc1ccccc1)[C@@H](C)CN([C@H](C)CO)S2(=O)=O	6	-2	-1	117*	2	-18
CCCn1c(-c2ccccc2)cc(SC)c(C#N)c1=O	-1	-5	0	1	12	93*
O=C(CN1CCN(Cc2ccc(Cl)cc2)CC1)N/N=C/C=C/c1ccccc1[N+](=O)[O-]	5	-1	3	2	-42*	.
Cc1cccc(S(=O)(=O)NNC(=O)c2cc(-c3ccc(F)cc3)nc3ccccc23)c1	-4	1	0	2	1	2
O=C1/C(=C/c2ccccc2F)SC(=S)N1CCC(=O)N1CCCCC1CCO (stereo not drawn)	11	6	-1	16	-23*	.
COc1ccccc1NS(=O)(=O)c1cccc(-n2c(O)c(C=Nc3ccccc3C(=O)O)c3ccccc3c2=O)c1	21	-4	10	-6	-25*	-16
O=C(C[C@@H]1CC[C@@H](NC(=O)C2CCOCC2)[C@@H](CO)O1)Nc1ccccc1	.	1	0	10	3	6
OCCOCCN1CCN(C2=Nc3ccccc3Sc3ccccc32)CC1	i	-4	0	2	0	-6
O=C(Nc1nc2ccc(F)cc2s1)c1ccc([N+](=O)[O-])o1	.	-2	-1	3	-26*	.
COc1ccccc1/C=C1\SC(=S)N(C(C(=O)O)c2ccccc2)C1=O (stereo not drawn)	2	-59	11	-6	-37*	6
COCC(=O)Nc1ccc2c(c1)C(=O)N(C)[C@@H]1CC[C@@H](CC(=O)NC3CCCC3)O[C@H]1CO2	-1	.	.	.	4	1
CCOC(=O)C1=C(C)NC2=C(C(=O)c3ccccc32)C1c1cccc2ccccc12 (stereo not drawn)	1	0	-3	5	-19*	8
COc1cccc(C(=O)Nn2cnnc2)c1OC	-3	6	2	-2	5	75*
CC(C)NC(=O)N[C@@H]1CC[C@H](CC(=O)NCc2ccc(Oc3ccccc3)cc2)O[C@@H]1CO	-2	1	3	6	-3	2
